Data taken from ChEMBL document CHEMBL1133721, “Antitumor polycyclic acridines. 7. Synthesis and biological properties of DNA affinic tetra- and pentacyclic acridines” (J Med Chem, 2000).

Legend:
Format in all cases: functional, cell-based
Settings in all cases: Homo sapiens
A549 = test: Inhibitory activity against A549 cell line using MTT assay(Wild type p53)
Summary of the method: (§1)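 Cells were grown in RPMI 1640 with 2 mM L-glutamine, penicillin/streptomycin and 10% heat-inactivated FCS. Drugs were taken from 10 mM DMSO stocks. Viability was read by MTT at 0.4 mg/mL final for 4 h at 37 °C, with formazan dissolved in DMSO plus glycine buffer and read at 550 nm. IC50 is the concentration halving absorbance versus untreated controls, taken from dose-response curves.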

F460pv8/eto = test: Inhibitory activity against […] using MTT assay
Summary of the method: (§2)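 This is a 7-day MTT assay in RPMI 1640 with 2 mM L-glutamine, antibiotics and 10% heat-inactivated FCS. The H460pv8/eto variant was kept in 1 µM etoposide. MTT was used at 0.4 mg/mL final for 4 h at 37 °C, and formazan was dissolved in DMSO/glycine buffer and read at 550 nm. IC50 is the 50% absorbance reduction versus untreated controls, from dose-response curves.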

NCI-H460 [1] = test: Inhibitory activity against H460pv8 cell line using MTT assay; summary of the method: as §2
MDA-MB-231 = test: Inhibitory activity against MDA-231 cell line using MTT assay (ER-,EGFR+,mutant p53); summary of the method: as §1
MDA-MB-468 = test: Inhibitory activity against MDA-468 cell line using MTT assay (ER-, amplified EGFR, mutant p53); summary of the method: as §1
NCI/ADR-RES = test: Inhibitory activity against MCF-7/adr cell line using MTT assay; summary of the method: as §1
MCF7 [2] = test: Inhibitory activity against MCF-7 wt cell line using MTT assay (ER+,pgR+,wildtype p53); summary of the method: as §1
MCF7 [3] = test: Inhibitory activity against MCF7wt cell line using MTT assay; summary of the method: as §1
NCI-H647 = test: Inhibitory activity against NCI-H647 cell line using MTT assay(mutant p53); summary of the method: as §1
NCI-H358 [4] = test: (§3) Inhibitory activity against NCI-H358 cell line using MTT assay(mutant p53); summary of the method: as §1
NCI-H460 [5] = test: Inhibitory activity against NCI-H460 cell line using MTT assay; summary of the method: as §2
NCI-H460 [6] = test: (§4) Inhibitory activity against NCI-H460 cell line using MTT assay(Wild type p53); summary of the method: as §1
SK-BR-3 = test: Inhibitory activity against SKBR-3 cell line using MTT assay (ER-amplified erB2,mutant p53); summary of the method: as §1
T47D = test: Inhibitory activity against T47D cell line using MTT assay (ER+,mutant p53); summary of the method: as §1
NCI-H322M = test: (§5) Inhibitory activity against NCI-H322 cell line using MTT assay(mutant p53); summary of the method: as §1
ZR-75-1 = test: Inhibitory activity against ZR-75-1 cell line using MTT assay (ER+,pgr+,mutant p53); summary of the method: as §1
NCI-H226 [7] = test: Inhibitory activity against NCI-H226 cell line using MTT assay(mutant p53); summary of the method: as §1
NCI-H226 [8] = test: as §3
Summary of the method: (§6)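 Human NSCLC lines grown in RPMI 1640 with 2 mM L-glutamine, penicillin/streptomycin and 10% heat-inactivated FCS. Drugs were taken from 10 mM DMSO stocks. Cells were exposed for 7 days, then given MTT at 0.4 mg/mL final for 4 h at 37 °C. Formazan was dissolved in DMSO/glycine buffer and read at 550 nm. IC50 is the 50% absorbance drop versus untreated controls, read from dose-response curves.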

NCI-H358 [9] = test: as §4; summary of the method: as §6
NCI-H460 [10] = test: as §5; summary of the method: as §6

Row | SMILES | IC50 (A549) [nM] | IC50 (F460pv8/eto) [nM] | IC50 (NCI-H460 [1]) [nM] | IC50 (MDA-MB-231) [nM] | IC50 (MDA-MB-468) [nM] | IC50 (NCI/ADR-RES) [nM] | IC50 (MCF7 [2]) [nM] | IC50 (MCF7 [3]) [nM] | IC50 (NCI-H647) [nM] | IC50 (NCI-H358 [4]) [nM] | IC50 (NCI-H460 [5]) [nM] | IC50 (NCI-H460 [6]) [nM] | IC50 (SK-BR-3) [nM] | IC50 (T47D) [nM] | IC50 (NCI-H322M) [nM] | IC50 (ZR-75-1) [nM] | IC50 (NCI-H226 [7]) [nM] | IC50 (NCI-H226 [8]) [nM] | IC50 (NCI-H358 [9]) [nM] | IC50 (NCI-H460 [10]) [nM]
1 | COc1cc(NS(C)(=O)=O)ccc1Nc1c2ccccc2nc2ccccc12 [AMSACRINE] | 30 | 40 | 200 | 140 | 490 | 1160 | 75 | 75 | 70 | 150 | 60 | 60 | 60 | 220 | 210 | 180 | 1010 |  |  | 
2 | O=[N+]([O-])c1ccc2c(c1)Nc1c3ccccc3nc3cccc-2c13 | > 10000 |  |  | > 10000 | 40 |  | 550 |  | 950 |  |  |  | 120 | > 10000 |  | 30 | > 10000 | 9500 | > 10000 | > 10000
3 | c1ccc2c(c1)Nc1cccc3cc4[n+](c-2c13)CCC4 | 160 | 100 | 130 | 190 | 180 | 165 | 150 | 150 | 120 | 110 | 180 | 180 | 120 | 160 | 170 | 170 | 220 |  |  | 
4 | N#CCCCc1cnc2c3c(cccc13)Nc1ccccc1-2 | 2570 | 1090 | 2060 | 960 | 320 | 610 | 270 | 270 | 2920 | 2380 | 2560 | 2560 | 420 | 1310 | 2270 | 720 | 2720 |  |  | 
5 | c1ccc2c(c1)Nc1c3ccccc3nc3cccc-2c13 | 490 | 340 | 320 | 540 | 90 | 630 | 270 | 270 | 540 | 460 | 520 | 520 | 150 | 690 | 490 | 850 | 750 |  |  | 
6 | c1ccc2c(c1)Nc1cccc3ccnc-2c13 | 2140 | 1070 | 1100 | 1730 | 1370 |  | 830 |  | 2200 | 1420 | 2060 | 2060 | 580 | 2100 | 1860 | 1550 | 2340 |  |  | 
7 | Cc1ccc2c(c1)-c1cccc3nc4ccccc4c(c13)N2 | 810 | 490 | 490 | 550 | 170 | 1210 | 180 | 180 | 800 | 600 | 710 | 710 | 450 | 2130 | 840 | 390 | 1220 |  |  | 
8 | Nc1ccc2c(c1)Nc1c3ccccc3nc3cccc-2c13 | 80 | 120 | 50 | 230 | 40 | 355 | 50 | 50 | 80 | 400 | 70 | 70 | 20 | 270 | 140 | 30 | 170 |  |  | 
9 | Clc1ccc2c(c1)-c1cccc3nc4ccccc4c(c13)N2 | 7100 | 6470 | 3770 | 5450 | 310 | 6310 | 1670 | 1670 | 5300 | 6030 | 3900 | 3900 | 1030 | 5550 | > 10000 | 5590 | > 10000 |  |  | 
10 | COc1cc([C@@H]2c3cc4c(cc3[C@@H](O[C@@H]3O[C@@H]5CO[C@@H](C)O[C@H]5[C@H](O)[C@H]3O)[C@H]3COC(=O)[C@H]23)OCO4)cc(OC)c1O [ETOPOSIDE] | 160 | 740 | 390 | 150 | 600 |  | 85 |  | 80 | 1500 | 100 | 100 | 300 | 160 | 1590 | 240 | 240 |  |  | 
11 | COc1cccc2c1C(=O)c1c(O)c3c(c(O)c1C2=O)C[C@@](O)(C(=O)CO)C[C@@H]3O[C@H]1C[C@H](N)[C@H](O)[C@H](C)O1 [DOXORUBICIN] | 4 | 20 | 4 | 6 | 5 |  | 1 |  | < 1 | 130 | 10 | 10 | 20 | 7 | 30 | 9 | 8 |  |  | 
12 | N#CCCCc1cc2cccc3c2c(n1)-c1ccccc1N3 | 1330 |  | 1120 | 2050 | 1870 |  | 3790 |  | 1680 | 2010 | 1170 | 1170 | 3450 | 3590 | 1530 | 2700 | 1210 |  |  | 
